Structures are written as SMILES.

This series can be described thus: Toxicity liver stage against HepG2, at 10uM. The series is classed as cell-based. Also on record: test concentration 10 uM, cell line HepG2-A16-CD81EGFP. The settings on record: human, HepG2-A16-CD81EGFP cells; read-out: INHIBITION
The method in brief: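 Uninfected HepG2-A16-CD81EGFP cells, 3 × 10^3 per well, 1536-well, plated on prespotted compound at 10 μM final, parasite-free screening media added to match infected plates; puromycin 10 μM positive, DMSO 0.5% negative; run in parallel with 48 h PbLuc assay at 37 °C, 5% CO2; viability by CellTiter-Glo luminescence, normalized to controls.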
Take `CC(C)NC(=O)NC[C@H]1OC[C@@H](NCc2ccccc2F)[C@@H]1O`: the cytotoxicity at 10 µM is -1.31%. With `CC(C)(C)CN1CC(COc2ccccc2)Oc2ccncc2S1(=O)=O` (stereo unspecified) the figure was -65.3%; with `COc1cccc(CN2CC(O)CN(C(=O)C(C)(C)C)CC2=O)c1OC` (stereo unspecified), -57.6%; with `O=C(Cn1ccc2cc(Br)ccc21)NC[C@@H]1CCCN2CCCC[C@H]12`, 14.5%.

As to `CC1=Nc2c(c(=O)[nH]n2C(C)C)C(c2ccc3nccnc3c2)S1` (stereo unspecified), the cytotoxicity at 10 µM came out at 7.29%. `CC(C)n1ncc2c1NC(=O)CC21C(=O)Nc2c(Br)cc(Cl)cc21` (stereo unspecified): the cytotoxicity at 10 µM is 5.99%.

Take `O=C(CCNC(=O)c1cnccn1)Nc1ncc[nH]1`: the cytotoxicity at 10 µM was -44.7%. For `O=c1ccc(-n2ccnc2)nn1CCNS(=O)(=O)c1ccc(Br)cc1` the value was -7.21%; for `CS(=O)(=O)N1CCc2c(nnn2CC2CC2)C1COCC1CC1` (stereo unspecified), -3.15%; for `Cc1ccc(N2CCC3(CCN(Cc4csc(C)n4)CC3)CC2)nn1`, 9.43%. With `Cc1ccc(N2CC3(CCN(c4nccs4)C3)C2)nn1` the figure was -5.85%; with `Cc1cc(NC(=O)CCn2nc(C)c3ccccc32)n(C(C)C)n1`, 4.95%.

Take `CC(=O)Nc1ccc(CCC2(NC(=O)C3CC3)CCCCC2)cn1`: the cytotoxicity at 10 µM stood at 13.4%.

Regarding `CCN1CCCC(O)(c2nc(C)c(CCOc3ccc(F)cc3)s2)CC1` (stereo unspecified), the cytotoxicity at 10 µM was -22.4%. For `Cc1cccc(CN2CCOC(C)(C(=O)N3CCOCC3)C2)n1` (stereo unspecified) the value was -9.19%.

Take `COCCN(C(=O)c1ccccn1)c1nc2c(s1)CCc1c-2cnn1C`: the cytotoxicity at 10 µM is -13.8%. With `Cc1cc(-c2ccccc2C(=O)O)nc(C2CCCCN2C)n1` (stereo unspecified) the figure was -0.168%; with `O=C(O)C1(Cc2cccc(-c3ccc(F)c(F)c3)c2)CCOCC1`, -2.5%. With `Fc1ccc(CN2CCCC(c3nnc(-c4cnccn4)o3)C2)cc1F` (stereo unspecified) the figure was -8.03%. With `COc1ccc2c(c1)CC(NCc1cccc(NC(C)=O)c1)CC2` (stereo unspecified), the cytotoxicity at 10 µM is -39.2%.

Regarding `COCCNC(=O)CN(C)C(C)c1nc(C)no1` (stereo unspecified), the cytotoxicity at 10 µM worked out at 0.668%. `COCCn1nc(C(=O)N2CCN(C)CC2C)ccc1=O` (stereo unspecified): the cytotoxicity at 10 µM was -0.451%. Take `O=c1oc(-c2ccc(F)cc2)nn1CC1CCCCO1` (stereo unspecified): the cytotoxicity at 10 µM came to 2.35%. For `COc1ccc(C2CCN(S(=O)(=O)CCCC#N)CC2)cc1` the value was 7.13%; for `CC(C)c1csc(C2CCCN(C(=O)c3ccc[nH]3)C2)n1` (stereo unspecified), -48.6%. For `Cc1cnn(C2CN(CCOc3ccccc3C#N)C2)c1` the value was -8.88%. With `O=C(C1CCCCN1Cc1nccn1CC(F)(F)F)N1CCCC1` (stereo unspecified) the figure was 14.2%; with `Cc1ncc(C(=O)OCC2CCN(c3ccccc3)C2)s1` (stereo unspecified), -16%; with `CCC(CC)C(=O)NCC1(NC(C)c2ccccc2)CCOCC1` (stereo unspecified), 14.7%. On to `CCC(NC(=O)NCC(=O)Nc1ccc(F)cc1)c1ccncc1` (stereo unspecified), for which the cytotoxicity at 10 µM was -10.9%.

On to `Fc1ccc(OCC2CCCO2)c(NCc2cn3cccnc3n2)c1` (stereo unspecified), for which the cytotoxicity at 10 µM is -6.31%. As for `Cc1ccn(-c2ccccc2NCc2scnc2C)n1`, the cytotoxicity at 10 µM stood at 7.28%. In the case of `COc1cccc2c1OCC(NC(=O)NCCc1ccccn1)C2` (stereo unspecified), the cytotoxicity at 10 µM stood at 5.69%. For `N#Cc1ccc(C(=O)NS(=O)(=O)c2ccc(F)c(F)c2)cc1` the value was -4.11%; for `Cc1ncc2c(n1)CN(C(C(N)=O)c1ccc(F)cc1)CC2` (stereo unspecified), -1.01%. For `CCCc1nnc(NC(=O)N2CCCC2c2ccncc2)s1` (stereo unspecified) the value was 5.36%. For the compound `COC(=O)C(C)N1CCCc2cc(OC)ccc2C1` (stereo unspecified), the cytotoxicity at 10 µM amounted to 11%. For `CC(=O)N(Cc1c(F)cccc1F)C1CCCC1` the value was -3.63%; for `CN(Cc1ccc([S+](C)[O-])cc1)c1cncc(Br)c1` (stereo unspecified), 11.7%; for `CN(CC1CCN(CCO)CC1)CC(O)c1ccc(F)cc1F` (stereo unspecified), -59.3%. For `Cc1ccc2c(c1)OC(C)CN2C(=O)Cc1ccc(C)nc1` (stereo unspecified) the value was -44.2%. Consider `CCOCc1ccccc1NC(=O)NC1CCN(C2CCCC2)C1` (stereo unspecified), for which the cytotoxicity at 10 µM is 9.42%. With `CC(C)NC(=O)c1nnn(-c2cccc(C(F)(F)F)c2)c1C1CC1` the figure was -19%; with `CS(=O)(=O)N1CCC(c2nc3ccc(-c4cccc(F)c4)cn3n2)CC1`, 22.6%; with `CN1Cc2ccccc2CC2(CCN(C(=O)[C@H]3CCCO3)CC2)C1=O`, -113%. Take `CC(=O)N1CCC(c2nnc3ccc(C(=O)NCCN(C)C)cn23)C1` (stereo unspecified): the cytotoxicity at 10 µM was -104%. With `O=C(COc1ccc(F)cc1)N1CCO[C@H]2[C@@H](OCC3CC3)CC[C@@H]21` the figure was -101%; with `Cc1noc([C@H]2C[C@H]3CN(C(=O)C4CCOCC4)CC[C@@H]3O2)n1`, -72.6%; with `COCCNc1cc(-c2cccc(C(=O)O)c2C)c2cc[nH]c2n1`, -3.85%. With `CN(C)Cc1csc(-c2nccn2CCc2cccnc2)c1`, the cytotoxicity at 10 µM was -51.2%. As for `CCc1ncc(C(=O)N(C)CCc2nc3cc(OC)ccc3[nH]2)cn1`, the cytotoxicity at 10 µM is -47.4%.

On to `COC(=O)NCC(=O)N1CCCn2nc(CN3CC[C@H](F)C3)cc2C1`, for which the cytotoxicity at 10 µM is 13%. Take `CNc1ccnc(N2CC[C@@](O)(C3CCOCC3)[C@H](C)C2)n1`: the cytotoxicity at 10 µM is 8.64%. As to `Cc1nn(CC(=O)NCc2cc3n(n2)CCCN(CC(C)C)C3)cc1Cl`, the cytotoxicity at 10 µM is 1.95%. For `CCc1nnc(CN(C)c2nccc(CCC(F)(F)F)n2)o1` the value was 7.4%.

Consider `N[C@@H]1CCN(Cc2cccc(N3CCOCC3)c2)C[C@H]1O`, for which the cytotoxicity at 10 µM was found to be 11.8%. Consider `CCCc1nnc2sc(CC3CN(Cc4ccccc4)CCO3)nn12` (stereo unspecified), for which the cytotoxicity at 10 µM is 5.3%. Consider `CC1CCCN1Cc1cccc(C(=O)Nc2ccc3c(c2)CCC3=O)c1` (stereo unspecified), for which the cytotoxicity at 10 µM was -30.9%.

As for `CCSCCn1cc(-c2ncc[nH]2)nn1`, the cytotoxicity at 10 µM was -41.4%. Take `O=C(C1CCCO1)N1CCc2onc(-c3ccc(Cl)cc3)c2C1` (stereo unspecified): the cytotoxicity at 10 µM was -65.8%. With `CC(C)Cc1cc(C(=O)NC(C)(C)CN2CCCCCC2)on1` the figure was -4.75%; with `Cc1nn(C)cc1-c1ccnc(NCCN)n1`, -0.571%; with `CN(C)CCCN(C)c1nccc(N2CCN[C@H]3CS(=O)(=O)C[C@H]32)n1`, -0.0813%. With `Cc1cccc(-n2ncc3c2CCCC3NCC(C)(C)CO)c1C` (stereo unspecified) the figure was -1.19%; with `CC(=O)Nn1ccc2c(nnc3c(-c4ccc(F)cc4)cnn32)c1=O`, 1.36%. For `CC(=O)Nn1ccc2c(nnc3c(-c4ccccc4)cnn32)c1=O` the value was 3.06%; for `CC(=O)NCC1CCN(c2cc(C(C)C)nc3ccnn23)CC1`, 6.64%; for `COc1cc(CN(C)C(C)c2ccccn2)cc2c1OCO2` (stereo unspecified), 8.97%. As to `COCCC1(C(=O)O)CCCN(Cc2cc3c(cc2Cl)OCO3)C1` (stereo unspecified), the cytotoxicity at 10 µM was -5.41%. With `O=C(Cc1ccsc1)N1CCCC(c2n[nH]c3nccnc23)C1` (stereo unspecified) the figure was 1.98%. On to `Cc1cc2c(=O)n3c(nc2s1)CCN(Cc1ccncc1)CC3`, for which the cytotoxicity at 10 µM came out at 10.9%. On to `CCc1nc(C2CCCN2C(=O)c2cc[nH]n2)no1` (stereo unspecified), for which the cytotoxicity at 10 µM is -15.6%. `Cc1cnn(CC(C)NCc2ccc(OCC(N)=O)cc2)c1` (stereo unspecified): the cytotoxicity at 10 µM is -11.7%.

In the case of `Cc1ccccc1NC(=O)N1CCN(Cc2noc(C3CC3)n2)CC1`, the cytotoxicity at 10 µM was -17%.

In the case of `CC(NC(=O)NCCCN(C)S(C)(=O)=O)c1ccc(F)cc1` (stereo unspecified), the cytotoxicity at 10 µM is -21.9%. `COc1c(CNC2CCc3cc(Cl)ccc32)c(C)nn1C` (stereo unspecified): the cytotoxicity at 10 µM came to 5.64%.

On to `CCCc1nc(CNCC2CCCN2c2cccnn2)no1` (stereo unspecified), for which the cytotoxicity at 10 µM is -9.52%.

Turning to `CS(=O)(=O)NC1CCN(C(=O)NCc2cccnc2)CC1`, the cytotoxicity at 10 µM stood at 0.796%. On to `COc1ccccc1N1CCC(CNCc2cccc(OC)c2OC)C1` (stereo unspecified), for which the cytotoxicity at 10 µM amounted to 0.445%. With `CCN(CCNC(=O)c1ccccc1OCCOC)C1CC1`, the cytotoxicity at 10 µM stood at 11.7%. With `Cc1ncc(CNCCO)c2cc(C(=O)c3ccc(Br)cc3)oc12` the figure was 15.2%; with `CN1C(=O)CCC12CCCN(Cc1nccs1)C2` (stereo unspecified), -68.8%; with `CC1CCN(C(=O)[C@@H]2C[C@H]3OCC[C@H]3N(Cc3ccoc3)C2)CC1`, -72.5%. With `c1cnc(-c2noc(C3CN(Cc4ccc5c(c4)CCO5)C3)n2)cn1` the figure was 1.35%. Consider `Cc1cccc(N2CCOCC3(C2)CN(c2ccccc2)C(=O)CO3)n1` (stereo unspecified), for which the cytotoxicity at 10 µM was -4.53%. Regarding `COCc1nn(C(C)C)c2c1CCN(Cc1ccc(C)o1)C2`, the cytotoxicity at 10 µM amounted to 2.32%. As for `c1cnc(N2C[C@H]3CCN(Cc4ccncc4)C[C@H]3C2)nc1`, the cytotoxicity at 10 µM is -103%. For `CC1c2ncc(Cn3cccn3)n2CCN1Cc1ccccn1` (stereo unspecified) the value was -106%. `O=C(CSc1nnc(N2CCNCC2)s1)Nc1ccccc1`: the cytotoxicity at 10 µM was 2.84%. `CNC(=O)COC1COC2(CCN(Cc3ccncc3F)CC2)C1` (stereo unspecified): the cytotoxicity at 10 µM amounted to 7.37%. For `Cc1cccc(CN2CCC3(CCN(c4cccnc4)C3=O)C2)n1` (stereo unspecified) the value was -1.63%. Regarding `CN(Cc1cn2c(n1)CN(Cc1ccc(F)cc1)CC2)Cc1ccco1`, the cytotoxicity at 10 µM is -77%.

Regarding `Cc1noc(C)c1C(=O)N1Cc2ncn(C)c2C(COCC2CC2)C1` (stereo unspecified), the cytotoxicity at 10 µM was -111%.

For `CCn1ncc2c1CN(CCc1cccc(Cl)c1)CC2COC` (stereo unspecified), the cytotoxicity at 10 µM was -98.4%. Turning to `Cc1cccc(CN2C[C@@H]3CC[C@H]2CN(Cc2[nH]cnc2C)C3)n1`, the cytotoxicity at 10 µM is -3.43%. As to `Cc1cnc(CN(C)C(=O)C23CNCC2CNC3)[nH]1` (stereo unspecified), the cytotoxicity at 10 µM was -6.46%.
